In ChEMBL document CHEMBL4477242, “Synthesis, structure and antimicrobial evaluation of a new gossypol triazole conjugates functionalized with aliphatic chains and benzyloxy groups” (2016):
Converted amounts (≈) assume the structure as drawn.

Key:
Aspergillus brasiliensis = assay: Antifungal activity against Aspergillus brasiliensis ATCC 16404 after 18 hrs by serial microdilution assay; type: functional; details: ATCC 16404, 18 h
Procedure, shortened: (§1)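 Fungal strains tested by MIC determination, with miconazole run as the reference antifungal. The two Fusarium oxysporum formae speciales are isolates from plants (cabbage and tomatoes).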

Aspergillus fumigatus = assay: Antifungal activity against Aspergillus fumigatus ATCC 204305 after 18 hrs by serial microdilution assay; type: functional; details: ATCC 204305, 18 h; procedure, shortened: as §1
[1] = test system: Trichophyton mentagrophytes; assay: Antifungal activity against Trichophyton mentagrophytes ATCC 9533 after 18 hrs by serial microdilution assay; type: functional; details: ATCC 9533, 18 h; procedure, shortened: as §1
Rhizopus stolonifer [2] = assay: Antifungal activity against Rhizopus stolonifer ATCC 56227b after 18 hrs by serial microdilution assay; type: functional; procedure, shortened: as §1
Fusarium acuminatum = assay: Antifungal activity against Fusarium acuminatum ATCC 46651 after 18 hrs by serial microdilution assay; type: functional; details: ATCC 46651, 18 h; procedure, shortened: as §1
[3] = test system: Fusarium oxysporum f. sp. lycopersici; assay: Antifungal activity against Fusarium oxysporum f. sp. lycopersici after 18 hrs by serial microdilution assay; type: functional; procedure, shortened: as §1
[4] = Antifungal activity against Fusarium oxysporum f. sp. betae after 18 hrs by serial microdilution assay; type: functional; procedure, shortened: as §1
Staphylococcus aureus [5] = assay: Antibacterial activity against Staphylococcus aureus ATCC 25923 after 18 hrs by serial microdilution assay; type: functional; details: ATCC 25923, 18 h
Staphylococcus aureus [6] = assay: Antibacterial activity against Staphylococcus aureus ATCC 6538 after 18 hrs by serial microdilution assay; type: functional; details: ATCC 6538, 18 h
Staphylococcus aureus [7] = assay: Antibacterial activity against methicillin-resistant Staphylococcus aureus 1 after 18 hrs by serial microdilution assay; type: functional; details: Staphylococcus aureus, 1, 18 h
Staphylococcus aureus [8] = assay: Antibacterial activity against methicillin-resistant Staphylococcus aureus 2 after 18 hrs by serial microdilution assay; type: functional; details: Staphylococcus aureus, 2, 18 h
[9] = test system: Staphylococcus epidermidis; assay: Antibacterial activity against Staphylococcus epidermidis ATCC 12228 after 18 hrs by serial microdilution assay; type: functional; details: ATCC 12228, 18 h
[10] = test system: Staphylococcus epidermidis; assay: Antibacterial activity against Staphylococcus epidermidis ATCC 49134 after 18 hrs by serial microdilution assay; type: functional; details: ATCC 49134, 18 h
Streptococcus pneumoniae = assay: Antibacterial activity against Streptococcus pneumoniae ATCC 49619 after 18 hrs by serial microdilution assay; type: functional; details: ATCC 49619, 18 h
Micrococcus luteus = assay: Antibacterial activity against Micrococcus luteus ATCC 10240 after 18 hrs by serial microdilution assay; type: functional; details: ATCC 10240, 18 h
Bacillus subtilis = assay: Antibacterial activity against Bacillus subtilis […] after 18 hrs by serial microdilution assay; type: functional
Rhizopus stolonifer [11] = assay: Reduction in ergosterol content in Rhizopus stolonifer ATCC 56227 at 256 microg/ml by HPLC analysis; type: functional, organism-based; details: TDE = time-dependent effect
Procedure, shortened: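 Treated fungal material was derivatised and its ergosterol measured by HPLC from the area of the ergosterol peak at Rt 8.26 min. Content is expressed as mg per 1 g dry fungal mass and followed over incubation time up to 96 h.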

Rhizopus stolonifer [12] = assay: Reduction in ergosterol content in Rhizopus stolonifer ATCC 56227 assessed per gram of dry fungi mass at 256 microg/ml incubated for 24 hrs measured after 24 to 96 hrs by HPLC analysis; type: functional
Procedure, shortened: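 Ergosterol was quantified by HPLC in derivatized fungal material from treated cultures, using the peak area at a retention time of 8.26 min. Results are expressed as mg ergosterol per 1 g of dry fungal mass. Content was followed over incubation time, up to 96 h.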

Structure (SMILES)	MIC (Aspergillus brasiliensis) [µg/mL]	MIC (Aspergillus fumigatus) [µg/mL]	MIC [1] [µg/mL]	MIC (Rhizopus stolonifer [2]) [µg/mL]	MIC (Fusarium acuminatum) [µg/mL]	MIC [3] [µg/mL]	MIC [4] [µg/mL]	MIC (Staphylococcus aureus [5]) [µg/mL]	MIC (Staphylococcus aureus [6]) [µg/mL]	MIC (Staphylococcus aureus [7]) [µg/mL]	MIC (Staphylococcus aureus [8]) [µg/mL]	MIC [9] [µg/mL]	MIC [10] [µg/mL]	MIC (Streptococcus pneumoniae) [µg/mL]	MIC (Micrococcus luteus) [µg/mL]	MIC (Bacillus subtilis) [µg/mL]	Activity (Rhizopus stolonifer [11])	Activity (Rhizopus stolonifer [12]) [mg]
CCCc1cn(CCN/C=C2\C(=O)C(O)=C(C(C)C)c3cc(C)c(-c4c(C)cc5c(c4O)/C(=C/NCCn4cc(CCC)nn4)C(=O)C(O)=C5C(C)C)c(O)c32)nn1	256 (≈ 324 µM)	256 (≈ 324 µM)	256 (≈ 324 µM)	128 (≈ 162 µM)	256 (≈ 324 µM)	64 (≈ 80.9 µM)	64 (≈ 80.9 µM)	256 (≈ 324 µM)	256 (≈ 324 µM)	> 256	> 256	256 (≈ 324 µM)	256 (≈ 324 µM)	256 (≈ 324 µM)	> 256	> 256	–	–
Cc1cc2c(C(C)C)c(O)c(O)c(C=O)c2c(O)c1-c1c(C)cc2c(C(C)C)c(O)c(O)c(C=O)c2c1O [GOSSYPOL]	256 (≈ 494 µM)	256 (≈ 494 µM)	128 (≈ 247 µM)	128 (≈ 247 µM)	128 (≈ 247 µM)	32 (≈ 61.7 µM)	32 (≈ 61.7 µM)	16 (≈ 30.9 µM)	16 (≈ 30.9 µM)	16 (≈ 30.9 µM)	16 (≈ 30.9 µM)	16 (≈ 30.9 µM)	16 (≈ 30.9 µM)	16 (≈ 30.9 µM)	32 (≈ 61.7 µM)	16 (≈ 30.9 µM)	Tde	–
CCCCCc1cn(CCN/C=C2\C(=O)C(O)=C(C(C)C)c3cc(C)c(-c4c(C)cc5c(c4O)/C(=C/NCCn4cc(CCCCC)nn4)C(=O)C(O)=C5C(C)C)c(O)c32)nn1	256 (≈ 302 µM)	256 (≈ 302 µM)	256 (≈ 302 µM)	128 (≈ 151 µM)	256 (≈ 302 µM)	64 (≈ 75.6 µM)	64 (≈ 75.6 µM)	> 256	> 256	> 256	> 256	> 256	> 256	> 256	> 256	> 256	–	–
CCCCc1cn(CCN/C=C2\C(=O)C(O)=C(C(C)C)c3cc(C)c(-c4c(C)cc5c(c4O)/C(=C/NCCn4cc(CCCC)nn4)C(=O)C(O)=C5C(C)C)c(O)c32)nn1	256 (≈ 313 µM)	256 (≈ 313 µM)	256 (≈ 313 µM)	128 (≈ 156 µM)	256 (≈ 313 µM)	64 (≈ 78.1 µM)	64 (≈ 78.1 µM)	> 256	> 256	> 256	> 256	> 256	> 256	> 256	> 256	> 256	–	–
Cc1cc2c(c(O)c1-c1c(C)cc3c(c1O)/C(=C/NCCn1cc(COCc4ccccc4)nn1)C(=O)C(O)=C3C(C)C)/C(=C/NCCn1cc(COCc3ccccc3)nn1)C(=O)C(O)=C2C(C)C	128 (≈ 135 µM)	256 (≈ 270 µM)	256 (≈ 270 µM)	64 (≈ 67.6 µM)	128 (≈ 135 µM)	16 (≈ 16.9 µM)	16 (≈ 16.9 µM)	> 256	> 256	> 256	> 256	> 256	> 256	> 256	> 256	> 256	Tde	1
CCCCCc1cn(CCCN/C=C2\C(=O)C(O)=C(C(C)C)c3cc(C)c(-c4c(C)cc5c(c4O)/C(=C/NCCCn4cc(CCCCC)nn4)C(=O)C(O)=C5C(C)C)c(O)c32)nn1	256 (≈ 293 µM)	256 (≈ 293 µM)	256 (≈ 293 µM)	128 (≈ 146 µM)	256 (≈ 293 µM)	64 (≈ 73.1 µM)	64 (≈ 73.1 µM)	> 256	> 256	> 256	> 256	> 256	> 256	> 256	> 256	> 256	–	–
Clc1ccc(COC(Cn2ccnc2)c2ccc(Cl)cc2Cl)c(Cl)c1 (stereo unspecified) [MICONAZOLE]	–	–	–	–	–	16 (≈ 38.4 µM)	16 (≈ 38.4 µM)	–	–	–	–	–	–	–	–	–	–	–
CCCCc1cn(CCCN/C=C2\C(=O)C(O)=C(C(C)C)c3cc(C)c(-c4c(C)cc5c(c4O)/C(=C/NCCCn4cc(CCCC)nn4)C(=O)C(O)=C5C(C)C)c(O)c32)nn1	256 (≈ 302 µM)	256 (≈ 302 µM)	256 (≈ 302 µM)	128 (≈ 151 µM)	256 (≈ 302 µM)	64 (≈ 75.6 µM)	64 (≈ 75.6 µM)	> 256	> 256	> 256	> 256	> 256	> 256	> 256	> 256	> 256	–	–
Cc1cc2c(c(O)c1-c1c(C)cc3c(c1O)/C(=C/NCCCn1cc(COCc4ccccc4)nn1)C(=O)C(O)=C3C(C)C)/C(=C/NCCCn1cc(COCc3ccccc3)nn1)C(=O)C(O)=C2C(C)C	–	–	–	–	–	16 (≈ 16.4 µM)	16 (≈ 16.4 µM)	–	–	–	–	–	–	–	–	–	–	–
CCCc1cn(CCCN/C=C2\C(=O)C(O)=C(C(C)C)c3cc(C)c(-c4c(C)cc5c(c4O)/C(=C/NCCCn4cc(CCC)nn4)C(=O)C(O)=C5C(C)C)c(O)c32)nn1	–	–	–	–	–	64 (≈ 78.1 µM)	64 (≈ 78.1 µM)	–	–	–	–	–	–	–	–	–	–	–
